Key:
Homo sapiens [1] = species: Homo sapiens; assay: In vitro inhibitory activity against superoxide production from human neutrophils stimulated with f-MLP; NE indicates no effect; format: functional
Summary of the method: (§1)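 Neutrophils isolated from fresh venous blood of healthy adults by dextran sedimentation and Ficoll-paque gradient. Cells diluted in Hepes–Hanks, pH 7.4, then held at 1 × 10^6 cell/mL and preincubated 20 min at 37 °C with or without compound. Cytochalasin B (1 μg/mL final) added 10 min and ferricytochrome c (106 μM final) added 4 min before f-MLP stimulation. Reaction stopped with 1 mM N-ethylmaleimide, cells spun down, superoxide read as SOD-inhibitable absorbance at 550 nm.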

Homo sapiens [2] = species: Homo sapiens; assay: In vitro inhibitory activity against superoxide production from human neutrophils stimulated with f-MLP; format: functional; summary of the method: as §1
[3] = Solubility was measured by shaking with water and 1 equiv of NaOH; format: physicochemical; settings: water with 1 equiv of NaOH
Summary of the method: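 Solubility: compound shaken with water plus 1 equiv NaOH; dissolved amount quantified by HPLC.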

Homo sapiens [4] = species: Homo sapiens; assay: In vitro inhibitory activity against superoxide production from human neutrophils stimulated with f-MLP; act.= activation of superoxide production; format: functional; summary of the method: as §1
Homo sapiens [5] = species: Homo sapiens; assay: In vitro inhibitory activity against superoxide production from human neutrophils stimulated with f-MLP; NE= No effect; format: functional; summary of the method: as §1
Homo sapiens [6] = species: Homo sapiens; assay: In vitro inhibitory activity against superoxide production from human neutrophils stimulated with f-MLP; No effect; format: functional; summary of the method: as §1
[7] = Solubility was measured by shaking with water; format: physicochemical
Summary of the method: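 Aqueous solubility: compound shaken with water; dissolved amount quantified by HPLC.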

Cc1ccc(-c2nc(-c3ccc4c(c3)CCC(=O)N4)cs2)cc1C
IC50 (Homo sapiens [1]): Not Active

CCCOc1cc(-c2nc(-c3ccc4c(c3)CCC(=O)N4)cs2)ccc1OC
IC50 (Homo sapiens [2]): 90 nM

CCCOc1ccc(-c2nc(-c3ccc4c(c3)CCC(=O)N4)cs2)cc1OCCC
IC50 (Homo sapiens [1]): Not Active

O=C1CCc2cc(-c3csc(-c4ccc(C(=O)O)cc4)n3)ccc2N1
IC50 (Homo sapiens [1]): Not Active

c1cncc(-c2csc(-c3cccnc3)n2)c1
IC50 (Homo sapiens [2]): 1000 nM

O=C1CCc2cc(-c3csc(-c4ccccc4)n3)ccc2N1
IC50 (Homo sapiens [2]): > 10000 nM

COc1ccc(C(O)c2nc(-c3ccc4c(c3)CCC(=O)N4)cs2)cc1OC (stereo not given)
IC50 (Homo sapiens [1]): Not Active

COc1ccc(-c2nc(-c3ccc4c(c3)CCC(=O)N4)cs2)cc1
IC50 (Homo sapiens [2]): 9000 nM

COc1ccc(/C=C/c2nc(-c3ccc4c(c3)CCC(=O)N4)cs2)cc1OC
IC50 (Homo sapiens [2]): 2800 nM

CCOc1ccc(-c2nc(-c3ccccc3C(=O)O)cs2)cc1OCC
solubility [3]: 21 mg/mL | IC50 (Homo sapiens [2]): > 10000 nM

CCOc1ccc(-c2nc(-c3cccc(C(=O)O)c3)cs2)cc1OCC
solubility [3]: 23 mg/mL | IC50 (Homo sapiens [2]): 5 nM

COc1cc(OC)cc(-c2nc(-c3ccc4c(c3)CCC(=O)N4)cs2)c1
IC50 (Homo sapiens [1]): Not Active

O=C1CCc2cc(-c3csc(-c4ccc([N+](=O)[O-])cc4)n3)ccc2N1
IC50 (Homo sapiens [1]): Not Active

COc1cccc(-c2nc(-c3ccc4c(c3)CCC(=O)N4)cs2)c1OC
IC50 (Homo sapiens [4]): Active

COc1ccc(C(=O)c2nc(-c3ccc4c(c3)CCC(=O)N4)cs2)cc1OC
IC50 (Homo sapiens [2]): 1000 nM

COc1cc(-c2nc(-c3ccc4c(c3)CCC(=O)N4)cs2)ccc1[S+](C)[O-] (stereo not given)
IC50 (Homo sapiens [2]): 800 nM

CCCCOc1cc(-c2nc(-c3ccc4c(c3)CCC(=O)N4)cs2)ccc1OC
IC50 (Homo sapiens [2]): 300 nM

CCCCOc1ccc(-c2nc(-c3ccc4c(c3)CCC(=O)N4)cs2)cc1OC
IC50 (Homo sapiens [1]): Not Active

CCOc1ccc(-c2nc(-c3ccc4c(c3)CCC(=O)N4)cs2)cc1OC
IC50 (Homo sapiens [2]): 600 nM

COc1cc(-c2nc(-c3ccc4c(c3)CCC(=O)N4)cs2)ccc1SC
IC50 (Homo sapiens [2]): 400 nM

CCCCCCCCCCOc1ccc(-c2nc(-c3ccc4c(c3)CCC(=O)N4)cs2)cc1OCCCCCCCCCC
IC50 (Homo sapiens [5]): Not Active

CCOc1ccc(-c2nc(-c3ccc(C(=O)O)o3)cs2)cc1OCC
solubility [3]: 23 mg/mL | IC50 (Homo sapiens [2]): 20 nM

CCOc1ccc(-c2nc(-c3ccc(C(=O)O)cc3)cs2)cc1OCC
solubility [3]: 23 mg/mL | IC50 (Homo sapiens [2]): 200 nM

O=C1CCc2cc(-c3csc(-c4ccc5c(c4)OCCO5)n3)ccc2N1
IC50 (Homo sapiens [1]): Not Active

c1ccc(-c2csc(-c3cccnc3)n2)cc1
IC50 (Homo sapiens [2]): 1000 nM

CCCCOc1ccc(-c2nc(-c3ccc4c(c3)CCC(=O)N4)cs2)cc1OCCCC
IC50 (Homo sapiens [1]): Not Active

CCOc1ccc(-c2nc(-c3ccc4c(c3)CCC(=O)N4)cs2)cc1OCC
IC50 (Homo sapiens [2]): 80 nM

CC(=O)Oc1ccc(-c2nc(-c3ccc4c(c3)CCC(=O)N4)cs2)cc1OC(C)=O
IC50 (Homo sapiens [6]): Not Active

CCCOc1ccc(-c2nc(-c3ccc4c(c3)CCC(=O)N4)cs2)cc1OC
IC50 (Homo sapiens [1]): Not Active

COc1ccc(-c2nc(-c3ccc4c(c3)CCC(=O)N4)cs2)cc1OC
IC50 (Homo sapiens [2]): 300 nM

O=C1CCc2cc(-c3csc(-c4ccc(Cl)cc4)n3)ccc2N1
IC50 (Homo sapiens [1]): Not Active

CCOc1ccc(-c2nc(-c3ccc(C(=O)O)s3)cs2)cc1OCC
solubility [3]: 23 mg/mL | IC50 (Homo sapiens [2]): 80 nM

COc1ccc(-c2nc(-c3ccc4c(c3)CCC(=O)N4)co2)cc1OC
IC50 (Homo sapiens [2]): > 10000 nM

Nc1ccc(-c2csc(-c3cccnc3)n2)cc1
IC50 (Homo sapiens [2]): 3000 nM

COc1cc(-c2nc(-c3ccc4c(c3)CCC(=O)N4)cs2)ccc1S(C)(=O)=O
IC50 (Homo sapiens [1]): Not Active

CCOc1cc(-c2nc(-c3ccc4c(c3)CCC(=O)N4)cs2)ccc1OC
IC50 (Homo sapiens [2]): 90 nM

CCOc1ccc(-c2nc(-c3cc(OC(C)=O)cc(OC(C)=O)c3)cs2)cc1OCC
solubility thermodynamic [7]: < 0.001 mg/mL | IC50 (Homo sapiens [2]): 1 nM

COc1ccc(-c2nc(-c3ccc4c(c3)CCC(=O)N4)c[nH]2)cc1OC
IC50 (Homo sapiens [2]): > 10000 nM

COc1ccc(-c2nc(-c3ccc4c(c3)CCC(=O)N4)cs2)c(OC)c1
IC50 (Homo sapiens [2]): 3000 nM

COc1ccc(Cc2nc(-c3ccc4c(c3)CCC(=O)N4)cs2)cc1OC
IC50 (Homo sapiens [2]): 10000 nM

O=C1CCc2cc(-c3csc(-c4ccc(O)c(O)c4)n3)ccc2N1
IC50 (Homo sapiens [2]): 1000 nM

O=C1CCc2cc(-c3csc(-c4cccnc4)n3)ccc2N1
IC50 (Homo sapiens [2]): 1000 nM

CCOc1ccc(-c2nc(-c3cccc(C(=O)O)n3)cs2)cc1OCC [TETOMILAST]
solubility [3]: 21 mg/mL | IC50 (Homo sapiens [2]): 70 nM

Reference: ChEMBL document CHEMBL1128742, “Novel thiazole derivatives as inhibitors of superoxide production by human neutrophils: synthesis and structure-activity relationships” (J Med Chem, 1995)
